Calls of active or inactive are those of the source. The rule behind the calls is not given here.
Experiments:
[1] = system: Pseudomonas aeruginosa; assay: Potentiation of minocycline-induced antibacterial activity against Pseudomonas aeruginosa PAO750 harboring RND efflux pump/OpmH deletion mutant after 18 hrs by checkerboard assay; type: functional
Summary of the method: (§1)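 Checkerboard in MHB with a 10 × 7 matrix: antibiotic serially diluted along one axis, adjuvant along the other. Inoculum was a 1:50 dilution of a 0.5 McFarland suspension, incubated 18 h at 37 °C and read on a plate reader. Each FIC is the concentration in a no-growth well divided by the MIC alone; FIC index is their sum, with ≤0.5 taken as synergy.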

[2] = system: Pseudomonas aeruginosa; assay: Synergistic antibacterial activity against Pseudomonas aeruginosa PAO1 after 18 hrs in presence of minocycline by checkerboard assay; type: functional; settings: PAO1, 18 h
Summary of the method: (§2)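 Checkerboard in MHB: antibiotic diluted along one axis and adjuvant along the other (10 × 7 matrix). Inoculum was a 1:50 dilution in MHB of a 0.5 McFarland saline suspension; incubated 18 h at 37 °C. Each FIC = concentration in the no-growth well divided by the MIC alone; FIC index = sum of both FICs. ≤0.5 synergy, 0.5–4 no interaction, ≥4 antagonism.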

[3] = system: Pseudomonas aeruginosa; assay: Potentiation of minocycline-induced antibacterial activity against multidrug/extremely drug-resistant/colistin-susceptible Pseudomonas aeruginosa isolate 101885 assessed as fold reduction in minocycline MIC at 4 ug/ml after 18 hrs by checkerboard assay relative to control; type: functional
Summary of the method: (§3)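 Checkerboard in Mueller-Hinton broth, 10 × 7 matrix, with the adjuvant held at 4 µg/mL. Inoculum from a 0.5 McFarland suspension diluted 1:50; 18 h at 37 °C. Antibiotic MIC (lowest concentration with no growth) with adjuvant is compared with the antibiotic MIC alone, giving a fold reduction.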

[4] = system: Pseudomonas aeruginosa; assay: Potentiation of amikacin-induced antibacterial activity against Pseudomonas aeruginosa PAO1 at 4 ug/ml after 18 hrs by checkerboard assay; type: functional
Summary of the method: (§4)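 Checkerboard in Mueller-Hinton broth: antibiotic serially diluted along one axis and adjuvant along the other (10 × 7 matrix). Inoculum from a 0.5 McFarland saline suspension diluted 1:50 in MHB; 18 h at 37 °C, then plate read. MIC is the lowest concentration with no growth. FIC of each agent is its concentration in a no-growth well divided by its MIC alone; FIC index is the sum of both. FIC index ≤0.5 counts as synergy.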

[5] = system: Pseudomonas aeruginosa; assay: Potentiation of minocycline-induced antibacterial activity against Pseudomonas aeruginosa PAO200 harboring MexAB-oprM deletion mutant after 18 hrs by checkerboard assay; type: functional; summary of the method: as §4
[6] = system: Pseudomonas aeruginosa; assay: Potentiation of rifampicin-induced antibacterial activity against multidrug/extremely drug-resistant/colistin-susceptible Pseudomonas aeruginosa isolate P259-96918 assessed as fold reduction in rifampicin MIC at 4 ug/ml after 18 hrs by checkerboard assay relative to control; type: functional; summary of the method: as §3
[7] = system: Pseudomonas aeruginosa; assay: Potentiation of rifampicin-induced antibacterial activity against multidrug/extremely drug-resistant/colistin-susceptible Pseudomonas aeruginosa isolate P264-104354 at 4 ug/ml after 18 hrs by checkerboard assay; type: functional
Summary of the method: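 Checkerboard broth microdilution in MHB: antibiotic serially diluted along one axis, adjuvant along the other (10 × 7 matrix). Inoculum from 0.5 McFarland saline suspension diluted 1:50 in MHB; 18 h at 37 °C. MIC taken as lowest concentration with no growth. FIC per agent = combination MIC/MIC alone; FIC index = sum (≤0.5 synergy).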

[8] = system: Pseudomonas aeruginosa; assay: Synergistic antibacterial activity against Pseudomonas aeruginosa PAO1 after 18 hrs in presence of chloramphen by checkerboard assay; type: functional; settings: PAO1, 18 h; summary of the method: as §2
[9] = system: Pseudomonas aeruginosa; assay: Potentiation of rifampicin-induced antibacterial activity against multidrug/extremely drug-resistant/colistin-susceptible Pseudomonas aeruginosa isolate 101885 assessed as fold reduction in rifampicin MIC at 4 ug/ml after 18 hrs by checkerboard assay relative to control; type: functional; summary of the method: as §3
[10] = system: Pseudomonas aeruginosa; assay: Antibacterial activity against Pseudomonas aeruginosa PAO1 after 18 hrs by microtiter dilution assay; type: functional; settings: PAO1, 18 h
Summary of the method: (§5)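 Broth microdilution following CLSI guidelines. An overnight culture was adjusted to 0.5 McFarland in saline, then diluted 1:50 in Mueller-Hinton broth. This inoculum was added in equal volume to 2-fold serial dilutions of agent in MHB and incubated 18 h at 37 °C. MIC was the lowest concentration with no visible growth.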

[11] = system: Pseudomonas aeruginosa; assay: Potentiation of rifampicin-induced antibacterial activity against Pseudomonas aeruginosa PAO1 at 4 ug/ml after 18 hrs by checkerboard assay; type: functional; summary of the method: as §1
[12] = system: Acinetobacter baumannii; assay: Antibacterial activity against multidrug-resistant Acinetobacter baumannii AB030 after 18 hrs by microtiter dilution assay; type: functional; settings: AB030, 18 h; summary of the method: as §5
[13] = system: Pseudomonas aeruginosa; assay: Potentiation of minocycline-induced antibacterial activity against multidrug/extremely drug-resistant/colistin-resistant Pseudomonas aeruginosa isolate 101243 at 4 ug/ml after 18 hrs by checkerboard assay; type: functional; summary of the method: as §4
[14] = system: Pseudomonas aeruginosa; assay: Potentiation of rifampicin-induced antibacterial activity against multidrug/extremely drug-resistant/colistin-susceptible Pseudomonas aeruginosa isolate P262-101856 infected in Galleria mellonella assessed as mortality at 12.5 to 37.5 mg/kg after 24 hrs relative to control; type: functional
Summary of the method: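 Galleria mellonella larvae (~250 mg, used within 7 days), 15 per group, injected with 10 µL XDR P262 at 1.0×10^3 CFU/mL in PBS. PBS vehicle control. Survival scored over 24 h at 37 °C.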

[15] = system: Enterobacter cloacae; assay: Antibacterial activity against multidrug-resistant Enterobacter cloacae 117029 after 18 hrs by microtiter dilution assay; type: functional; settings: Enterobacter cloacae, 117029, 18 h; summary of the method: as §5
[16] = system: Pseudomonas aeruginosa; assay: Synergistic antibacterial activity against Pseudomonas aeruginosa PAO1 after 18 hrs in presence of novobiocin by checkerboard assay; type: functional; settings: PAO1, 18 h; summary of the method: as §2
[17] = Toxicity in Galleria mellonella assessed as survival rate at 200 mg/kg for 4 days relative to control; type: organism-based; settings: in vivo
Summary of the method: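 Galleria mellonella larvae, about 250 mg each, were used within 7 days of delivery. Compound alone was injected at 100 and 200 mg/kg with no bacterial challenge, ten larvae per group. Larvae were kept at 37 °C and survival was scored over 96 h.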

[18] = system: Enterobacter cloacae; assay: Synergistic antibacterial activity against multidrug-resistant Enterobacter cloacae 117029 after 18 hrs in presence of rifampicin by checkerboard assay; type: functional; settings: Enterobacter cloacae, 117029, 18 h; summary of the method: as §1
[19] = system: Acinetobacter baumannii; assay: Synergistic antibacterial activity against multidrug-resistant Acinetobacter baumannii 110193 after 18 hrs in presence of minocycline by checkerboard assay; type: functional; settings: Acinetobacter baumannii, 110193, 18 h; summary of the method: as §1
[20] = system: Acinetobacter baumannii; assay: Synergistic antibacterial activity against multidrug-resistant Acinetobacter baumannii AB027 after 18 hrs in presence of minocycline by checkerboard assay; type: functional; settings: AB027, 18 h; summary of the method: as §1
[21] = system: Pseudomonas aeruginosa; assay: Potentiation of meropenem-induced antibacterial activity against Pseudomonas aeruginosa PAO1 at 4 ug/ml after 18 hrs by checkerboard assay; type: functional; summary of the method: as §4
[22] = system: Pseudomonas aeruginosa; assay: Potentiation of rifampicin-induced antibacterial activity against Pseudomonas aeruginosa PAO200 harboring MexAB-oprM deletion mutant after 18 hrs by checkerboard assay; type: functional; summary of the method: as §4
[23] = system: Pseudomonas aeruginosa; assay: Potentiation of minocycline-induced bactericidal activity against Pseudomonas aeruginosa PAO1 at 0.125 times antibacterial MIC after 90 mins; type: functional
Summary of the method: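 Combination time-kill in PAO1 (LB, 37 °C). Aliquots taken at 0–360 min, serially diluted in PBS, plated on LB agar, and CFU counted after 20 h at 37 °C.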

Compound: Cl.Cl.Cl.Cl.Cl.Cl.Cl.NCCCC[C@H](N)C(=O)N(CCCCCCCCCCCCO[C@@H]1[C@@H](O[C@H]2O[C@H](CO)[C@@H](O)[C@H](N)[C@H]2O)[C@H](N)C[C@H](N)[C@H]1O[C@H]1O[C@H](CN)[C@@H](O)C[C@H]1N)Cc1c2ccccc2c(Cl)c2ccccc12
- fractional inhibitory concentration index (FICI) [1]: 0.75
- MIC [2]: 1 µg/mL
- fold change (FC) [3]: 16
- fractional inhibitory concentration index (FICI) [4]: 1.063
- fractional inhibitory concentration index (FICI) [5]: 0.531
- fold change (FC) [6]: 256
- fractional inhibitory concentration index (FICI) [7]: 0.094
- MIC [8]: 4 µg/mL
- fold change (FC) [9]: 128
- MIC [10]: 32 µg/mL
- fractional inhibitory concentration index (FICI) [11]: 0.094
- MIC [12]: 64 µg/mL
- fractional inhibitory concentration index (FICI) [13]: 0.281
- mortality [14]: 100%
- MIC [15]: 256 µg/mL
- MIC [16]: 2 µg/mL
- survival at 96 h [17]: 100%
- MIC [18]: 4 µg/mL
- MIC [19]: 2 µg/mL
- MIC [20]: 1 µg/mL
- fractional inhibitory concentration index (FICI) [21]: 2.031
- fractional inhibitory concentration index (FICI) [22]: 0.129
- Activity [23]: Active
